Compounds with a hit are over-represented: about 2.9% of the library has one in this group of screens.
MEKK2 WT-MEK5 – raises or lowers MEK5 binding to wildtype human MEKK2 PB1 domain; binding response (% of control), % at 10 µM; 1.1% of 290,000 active; bead flow cytometry, Alexa488-MEK5 binding to MEKK2 WT; actives lie on both sides; in the data active = binding response below about 67% or above about 130%; inconclusive = no clear call, values can overlap the other calls; inactive = in between
MEKK2 mut-MEK5 – signal of MEK5 binding to mutant human MEKK2 PB1 domain; bead flow cytometry, Alexa488-MEK5 binding to MEKK2 mutant; percent response, % at 10 µM; 0.35% of 290,000 active; AID 1530; in the data active = percent response above about 24%, passing the limit was not always enough
MEKK3 PB1 HTS – modulators (inhibitors or enhancers) of MEK5 binding to human MEKK3 PB1 domain; bead-based flow cytometry, Alexa488-MEK5 binding to MEKK3; actives lie on both sides; 0 = blocked by unlabeled MEK5, 100 = vehicle; binding response (% of control), % at 10 µM; 1.4% of 290,000 active; AID 1529;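 active = binding response more than 3 SD above or below the average of its plate-row segment, actives on both sides; inconclusive = wells at one plate position flagged as instrument error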;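 note: Alexa488 bead fluorescence after subtracting the streptavidin-only scavenger bead signal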
Target sequence (Q99759 whole entry, looked up, the tested form may be a part): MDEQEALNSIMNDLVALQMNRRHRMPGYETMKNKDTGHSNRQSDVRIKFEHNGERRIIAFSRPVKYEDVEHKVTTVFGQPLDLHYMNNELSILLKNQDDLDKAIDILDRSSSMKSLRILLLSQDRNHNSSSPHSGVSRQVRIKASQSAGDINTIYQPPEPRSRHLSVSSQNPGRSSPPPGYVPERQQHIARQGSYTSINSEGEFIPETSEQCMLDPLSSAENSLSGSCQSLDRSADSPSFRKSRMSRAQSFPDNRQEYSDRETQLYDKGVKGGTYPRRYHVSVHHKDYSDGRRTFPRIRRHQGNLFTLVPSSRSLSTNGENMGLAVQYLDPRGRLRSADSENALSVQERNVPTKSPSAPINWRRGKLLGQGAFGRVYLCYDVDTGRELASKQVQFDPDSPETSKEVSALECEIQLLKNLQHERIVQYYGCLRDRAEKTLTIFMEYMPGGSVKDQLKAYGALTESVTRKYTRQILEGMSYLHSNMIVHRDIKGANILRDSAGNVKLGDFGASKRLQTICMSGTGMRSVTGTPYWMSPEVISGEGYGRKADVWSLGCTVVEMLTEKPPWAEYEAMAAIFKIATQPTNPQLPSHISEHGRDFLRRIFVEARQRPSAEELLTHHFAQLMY
Apaf-1 inh – human Apaf-1 inhibition; reconstituted apoptosome caspase-3 activity, DEVD-Rh110 fluorescence; O14727; inhibition, % at 20 µM; 0.71% of 330,000 active; active = inhibition of at least 40% at 20 µM;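 note: plate controls were DMSO wells for no effect and DEVD-CHO caspase inhibitor wells for full effect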
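System: Apoptosome proteins | Medium: Hepes pH 7.5 with detergent and BSA | Also added: Cytochrome c trigger plus (Z-DEVD)2-Rh110 caspase-3 substrate | Incubation: 30 min compound preincubation, 50 min activation, room temperature | Detection: Rhodamine 110 fluorescence at Ex 480/Em 540 nm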
UBC13 polyUb – blocks human UBC13 polyubiquitin chain formation; P61088; TR-FRET; inhibition, % at 20 µM; 0.47% of 330,000 active; AID 485273; in the data active = inhibition above about 45%, passing the limit was not always enough; inconclusive = no clear call, values can overlap the other calls
* marks the source's active call; other numbers are inactive results; ? = inconclusive; · = no result given; ! = a repeat was not active; [ ] = dose if it differs, or a comment.

SMILES	MEKK2 WT-MEK5	MEKK2 mut-MEK5	MEKK3 PB1 HTS	Apaf-1 inh	UBC13 polyUb
NC(CCCCc1ccccc1)c1cccc2ccccc12 (stereo not given)	·	·	·	22	54*
CCOC(=O)c1ccc(NS(=O)(=O)c2c(C)[nH]c(C)c2C(=O)N2CCCCC2)cc1	107	6	103	10	-1
C#CCOCCOCCOCCNc1nc(N2CCN(C(=O)C(Cc3cc4ccccc4[nH]3)n3cc(C(N)Cc4ccc(O)cc4)nn3)CC2)nc(N2CCN(C(=O)C(CCC(=O)O)n3cc(C(N)C(C)CC)nn3)CC2)n1 (stereo not given)	·	·	·	11	10
Cc1c(C=O)c(Cl)n(C)c(=O)c1C#N	89	-5	82	97*	-22
CC(C)(C)c1nnc(NC(=O)Nc2ccc(Cl)cc2)s1	-4.0*	2	98	-7	-4
COc1cc2c(cc1NC(=O)c1cc(-c3ccncc3)nc3ccccc13)oc1ccccc12	16*	17	92	15	-21
COc1cc(C2C(C(C)=O)=C(O)C(=O)N2Cc2ccccc2)ccc1O (stereo not given)	94	-2	96	7	-10
O=S(=O)(c1ccccc1)N1N=C(c2ccc(Br)cc2)CC1c1ccco1 (stereo not given)	17*	17	102	7	-4
Cc1cc(C)cc(OCCn2nnc3ccccc32)c1	102	1	108	4	2
COc1ccc(-c2csc(N(C)C(=O)c3cccs3)n2)cc1	103	3	106	-2	-8
COc1cc(OC)cc(C(=O)NNC(=O)CCC(=O)c2cc(C)sc2C)c1	·	·	·	-3	1
COc1ccc(/C=C2\SC(=S)N(CCC(=O)Nc3ccc(O)cc3)C2=O)cc1	98	3	99	-1	-19
CC(C(=O)N(C)c1ccccc1)N1CCN(C(=O)c2ccccc2)CC1 (stereo not given)	101	4	103	-3	2
CC1=NN(c2ccccc2)C(=O)/C1=C/c1ccc(-c2ccc(C)c(C(=O)O)c2)o1	·	·	·	68*	-71
N#Cc1c(-c2ccc(Cl)cc2)nc2n(c1=O)CCCS2	108	8	105	-4	2
COCCn1c(N)c(C(=O)NCc2cccs2)c2nc3ccccc3nc21	92	-5	99	95*	21
Cc1ccccc1N(C(=O)c1csnn1)C(C(=O)NC(C)(C)C)c1ccncc1 (stereo not given)	89	-4	80	1	4
COc1cc(Cl)c(NC2=CC(=O)C(=O)c3ccccc32)c(OC)c1	·	·	·	92*	-284
CCN(C[C@H]1N[C@@](C)(C(=O)OC)[C@H]2C(=O)N(C)C(=O)[C@@H]12)S(=O)(=O)c1ccc(F)cc1	·	·	·	-9	8
Nc1nn2c(-c3ccccc3)cc(=O)[nH]c2c1N=Nc1ccc(O)cc1	91	-7	94	41*	-100
CN(CCCS(=O)(=O)[O-])c1ccc(/C=C/c2ccc3ccccc3[n+]2C)cc1	103	-2	106	10	-296
COc1cc(OC)cc(C(=O)NN(CCC#N)C2=NS(=O)(=O)c3ccccc32)c1	99	5	103	1	-6
Cc1ccccc1C(=O)Nc1ccc(C(=O)N/N=C/c2ccc(O)cc2)cc1	59*[inhibitor]	-22	92	0	-7
COc1ccc2[nH]c(=O)c(CN(C(=O)c3cccnc3)c3ccc(C)cc3C)cc2c1	-3.0*	4	102	-14	21
Cc1c(C(=O)N(C)CCCCN2CCOCC2)oc2c(F)cccc12	103	3	104	-9	4
SMILES	MEKK2 WT-MEK5	MEKK2 mut-MEK5	MEKK3 PB1 HTS	Apaf-1 inh	UBC13 polyUb
COC(=O)c1[nH]c2ccc(C)cc2c1NC(=O)CN1CCCc2ccccc21	-9.0*	15	92	30	0
CNc1ccccc1C(C)(C)c1cc(-c2cccc(Br)c2)no1	9.0*	0	99	19	-3
CCc1ccc2oc(C(=O)NCC(c3ccc(OC)cc3)N3CCCCC3)c(C)c2c1 (stereo not given)	131	26*	104	20	19
O=C(CNc1ccc(Br)cc1)NC(=O)NC1CCCCC1	·	·	·	24	-1
COc1cc(/C=C2\SC(=S)N(NC(=O)c3ccncc3)C2=O)ccc1O	-3.0*	16	93	1	-86
Cc1ccc(Nc2nc(N/N=C/c3c[nH]c4ccccc34)nc(N3CCOCC3)n2)cc1	121	2	145*	7	23
Cc1ccc(Cc2c(C)c(C#N)c3[nH]c4ccccc4n3c2=O)cc1	101	4	102	6	3
O=C(COC(=O)/C=C/c1ccc(F)cc1)Nc1ccccc1-c1ccccc1	96	-2	69*[inhibitor]	3	6
CC(C)(C)c1cc(CCC(=O)N2CCC2)cc(C(C)(C)C)c1O	118	25*	105	8	6
CC(=O)Nc1ccccc1N(CC(O)Cn1c2ccccc2c2ccccc21)S(=O)(=O)c1ccc(C)cc1 (stereo not given)	106	0	138*	10	-4
Cc1cccnc1NC(=O)CNC(=O)COc1ccccc1	·	·	·	-6	2
CC1=NN(c2ccc(Cl)c(C(=O)O)c2)C(=O)/C1=C\c1ccc(-c2ccc(C(=O)O)cc2)o1	88	-9	95	·	·
C/C(=N/NC(=O)c1cccc(N2CCCC2=O)c1)c1ccncc1	-5.0*	3	102	-1	9
NS(=O)(=O)c1ccc(CCNC(=O)c2ccc3ccccc3n2)cc1	-3.0*	5	99	6	-7
Cc1cc(=O)oc2cc(OCC(=O)NC3CC(C)(C)NC(C)(C)C3)ccc12	74	-12	78*[inhibitor]	-3	3
O=C(Nc1ccccc1)c1ccc2nc(-c3ccco3)c(-c3ccco3)nc2c1	71	-5	90	60*	-19
CC(C)CCN(C(=S)NC(=O)C1CCCCC1)c1c(N)n(Cc2ccccc2)c(=O)[nH]c1=O	106	-1	118	11	-7
Cc1ccc(Oc2nnc(-c3ccc(C)cc3)c3ccccc23)cc1	100	-1	122	8	4
Cc1cc(C)c2nc(NNC(=O)c3cc(=O)c4ccccc4o3)sc2c1	99	2	102	19	-85
CCOC(=O)C1=CN(Cc2cccc(-c3cccnc3)c2)S(=O)(=O)N(C)C1C (stereo not given)	·	·	·	29	·
O=C(Nc1ccc(N2CCOCC2)cc1N1CCOCC1)c1ccc(F)cc1	·	·	·	-1	0
Cc1ccc2nc(-c3ccccc3)cc(C(=O)N3CCN(S(=O)(=O)c4c(C)noc4C)CC3)c2c1	·	·	·	33	4

Source: PubChem BioAssay
